# Key:
# HepG2 [1] = assay: Induction of apoptosis in human HepG2 cells assessed as early apoptotic cells at GI50 incubated for 24 hrs by Annexin V-FITC/PI staining based flow cytometry (reference value: 2.98 %); type: functional
# HepG2 [2] = assay: Induction of apoptosis in human HepG2 cells assessed as fold change in caspase-3 level at 3 times GI50 incubated for 6 hrs by colorimetric assay relative to control; type: functional
# In short: (§1)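 Lysates taken from HepG2 cells 1, 6 or 24 h after treatment at 0.3×, 1× or 3× GI50. Lysis on ice for 10 min, then 10 000 × g spin; protein measured by Bradford. 80 μg protein incubated with DTT and DEVD-pNA substrate for 1 h at 37 °C, in triplicate; absorbance read at 405 nm. Result expressed as fold change versus untreated cells. Camptothecin 0.5 μM as control; mean and SE reported.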
# HepG2 [3] = assay: Induction of apoptosis in human HepG2 cells assessed as fold change in caspase-3 level at GI50 incubated for 6 hrs by colorimetric assay relative to control; type: functional; in short: as §1
# HepG2 [4] = assay: Induction of apoptosis in human HepG2 cells assessed as fold change in caspase-3 level at 0.3 times GI50 incubated for 24 hrs by colorimetric assay relative to control; type: functional; in short: as §1
# HepG2 [5] = assay: Induction of cell cycle arrest in human HepG2 cells assessed as accumulation at G0/G1 phase at IC50 incubated for 24 hrs by PI staining based flow cytometry (reference value: 24.63 %); type: functional
# HepG2 [6] = assay: Induction of apoptosis in human HepG2 cells assessed as fold change in caspase-3 level at 0.3 times GI50 incubated for 1 hr by colorimetric assay relative to control; type: functional; in short: as §1
# HepG2 [7] = assay: Induction of cell cycle arrest in human HepG2 cells assessed as accumulation at G0/G1 phase at 3 times IC50 incubated for 24 hrs by PI staining based flow cytometry (reference value: 24.63 %); type: functional
# HepG2 [8] = assay: Induction of cell cycle arrest in human HepG2 cells assessed as accumulation at G2/M phase at 3 times IC50 incubated for 24 hrs by PI staining based flow cytometry (reference value: 27.69 %); type: functional
# HepG2 [9] = assay: Induction of cell cycle arrest in human HepG2 cells assessed as accumulation at S phase at IC50 incubated for 24 hrs by PI staining based flow cytometry (reference value: 46.83 %); type: functional
# HepG2 [10] = assay: Induction of apoptosis in human HepG2 cells assessed as necrotic cells at 3 times GI50 incubated for 24 hrs by Annexin V-FITC/PI staining based flow cytometry (reference value: 5.34 %); type: functional
# HepG2 [11] = assay: Induction of apoptosis in human HepG2 cells assessed as early apoptotic cells at 3 times GI50 incubated for 24 hrs by Annexin V-FITC/PI staining based flow cytometry (reference value: 2.98 %); type: functional
# Huh-7 = assay: Cytotoxicity against human Huh-7 cells incubated for 96 hrs by MTT assay; type: functional
# In short: (§2)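 Cells grown in DMEM with 10% FBS and 1% antibiotic at 37 °C, 5% CO2. Trypsinised, seeded at 3 × 10^4 cells per mL, treated over an eight-point titration for 96 h. MTT (0.5 mg mL−1) added for 4 h at 37 °C, formazan dissolved in DMSO, absorbance read at 570 nm. GI50 is the concentration halving the MTT signal versus untreated control. Ellipticine served as reference; n ≥ 3 repeats.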
# HepG2 [12] = assay: Induction of cell cycle arrest in human HepG2 cells assessed as accumulation at G2/M phase at IC50 incubated for 24 hrs by PI staining based flow cytometry (reference value: 27.69 %); type: functional
# HepG2 [13] = assay: Induction of apoptosis in human HepG2 cells assessed as viable cells at GI50 incubated for 24 hrs by Annexin V-FITC/PI staining based flow cytometry (reference value: 88.62 %); type: functional
# HepG2 [14] = assay: Induction of apoptosis in human HepG2 cells assessed as fold change in caspase-3 level at 3 times GI50 incubated for 24 hrs by colorimetric assay relative to control; type: functional; in short: as §1
# HepG2 [15] = assay: Induction of apoptosis in human HepG2 cells assessed as viable cells at 3 times GI50 incubated for 24 hrs by Annexin V-FITC/PI staining based flow cytometry (reference value: 88.62 %); type: functional
# HepG2 [16] = assay: Induction of apoptosis in human HepG2 cells assessed as fold change in caspase-3 level at GI50 incubated for 24 hrs by colorimetric assay relative to control; type: functional; in short: as §1
# HepG2 [17] = assay: Induction of apoptosis in human HepG2 cells assessed as necrotic cells at GI50 incubated for 24 hrs by Annexin V-FITC/PI staining based flow cytometry (reference value: 5.34 %); type: functional
# HepG2 [18] = assay: Induction of apoptosis in human HepG2 cells assessed as late apoptotic cells at GI50 incubated for 24 hrs by Annexin V-FITC/PI staining based flow cytometry (reference value: 3.06 %); type: functional
# Hep 3B2 = assay: Cytotoxicity against human Hep3B cells incubated for 96 hrs by MTT assay; type: functional; in short: as §2
# HepG2 [19] = assay: Induction of apoptosis in human HepG2 cells assessed as late apoptotic cells at 3 times GI50 incubated for 24 hrs by Annexin V-FITC/PI staining based flow cytometry (reference value: 3.06 %); type: functional
# HepG2 [20] = assay: Induction of cell cycle arrest in human HepG2 cells assessed as accumulation at S phase at 3 times IC50 incubated for 24 hrs by PI staining based flow cytometry (reference value: 46.83 %); type: functional
# HepG2 [21] = assay: Cytotoxicity against human HepG2 cells incubated for 96 hrs by MTT assay; type: functional; in short: as §2
# HepG2 [22] = assay: Induction of apoptosis in human HepG2 cells assessed as fold change in caspase-3 level at 0.3 times GI50 incubated for 6 hrs by colorimetric assay relative to control; type: functional; in short: as §1
# [23] = Cytotoxicity against human Huh-7R cells incubated for 96 hrs by MTT assay; type: functional; in short: as §2
# HepG2 [24] = assay: Induction of apoptosis in human HepG2 cells assessed as fold change in caspase-3 level at GI50 incubated for 1 hr by colorimetric assay relative to control; type: functional; in short: as §1
# HepG2 [25] = assay: Induction of apoptosis in human HepG2 cells assessed as fold change in caspase-3 level at 3 times GI50 incubated for 1 hr by colorimetric assay relative to control; type: functional; in short: as §1
# HepG2 [26] = assay: Induction of apoptosis in human HepG2 cells assessed as early apoptotic cells incubated for 24 hrs by Annexin V-FITC/PI staining based flow cytometry (reference value: 2.98 %); type: functional
# HepG2 [27] = assay: Induction of apoptosis in human HepG2 cells assessed as necrotic cells incubated for 24 hrs by Annexin V-FITC/PI staining based flow cytometry (reference value: 5.34 %); type: functional
# HepG2 [28] = assay: Induction of apoptosis in human HepG2 cells assessed as late apoptotic cells incubated for 24 hrs by Annexin V-FITC/PI staining based flow cytometry (reference value: 3.06 %); type: functional
# HepG2 [29] = assay: Induction of apoptosis in human HepG2 cells assessed as fold change in caspase-3 level at 0.5 uM incubated for 24 hrs by colorimetric assay relative to control
# HepG2 [30] = assay: Induction of apoptosis in human HepG2 cells assessed as fold change in caspase-3 level at 0.5 uM incubated for 6 hrs by colorimetric assay relative to control
# HepG2 [31] = assay: Induction of apoptosis in human HepG2 cells assessed as viable cells incubated for 24 hrs by Annexin V-FITC/PI staining based flow cytometry (reference value: 88.62 %); type: functional
# HepG2 [32] = assay: Induction of apoptosis in human HepG2 cells assessed as fold change in caspase-3 level at 0.5 uM incubated for 1 hr by colorimetric assay relative to control
smiles,measurement,setting,value
COc1cc([C@H]2Oc3cc([C@H]4Oc5cc(O)cc(O)c5C(=O)[C@@H]4OC(=O)CNC(=O)[C@]45CC[C@@H](C)[C@H](C)[C@H]4C4=CC[C@@H]6[C@@]7(C)C[C@@H](OC(C)=O)[C@H](OC(C)=O)[C@@](C)(COC(C)=O)[C@@H]7[C@H](O)C[C@@]6(C)[C@]4(C)CC5)ccc3O[C@@H]2CO)ccc1O,Activity,HepG2 [1],10.65%
same,fold change (FC),HepG2 [2],1.27
same,fold change (FC),HepG2 [3],1.09
same,fold change (FC),HepG2 [4],1.62
same,Activity,HepG2 [5],26.72%
same,fold change (FC),HepG2 [6],0.59
same,Activity,HepG2 [7],27.07%
same,Activity,HepG2 [8],11.8%
same,Activity,HepG2 [9],61.09%
same,Activity,HepG2 [10],13.81%
same,Activity,HepG2 [11],1.28%
same,GI50,Huh-7,13.8 µM
same,Activity,HepG2 [12],9.78%
same,Activity,HepG2 [13],71.11%
same,fold change (FC),HepG2 [14],1.37
same,Activity,HepG2 [15],84%
same,fold change (FC),HepG2 [16],1.86
same,Activity,HepG2 [17],13.32%
same,Activity,HepG2 [18],4.92%
same,GI50,Hep 3B2,9.61 µM
same,Activity,HepG2 [19],0.91%
same,Activity,HepG2 [20],60.41%
same,GI50,HepG2 [21],32.5 µM
same,fold change (FC),HepG2 [22],0.76
same,GI50,[23],14.2 µM
same,fold change (FC),HepG2 [24],0.76
same,fold change (FC),HepG2 [25],1.69
CC[C@@]1(O)C(=O)OCc2c1cc1n(c2=O)Cc2cc3ccccc3nc2-1 [CAMPTOTHECIN],Activity,HepG2 [26],14.78%
same,Activity,HepG2 [27],3.85%
same,Activity,HepG2 [28],2.3%
same,fold change (FC),HepG2 [29],2.19
same,fold change (FC),HepG2 [30],2.21
same,Activity,HepG2 [31],79.08%
same,fold change (FC),HepG2 [32],1.94
